Test results taken from ChEMBL document CHEMBL1955744, “Bis-pyrrolyl-tetrazolyl derivatives as hybrid polar compounds: A case of lipophilic functional bioisosterism with bis-acetamides” (2012).
Activity calls are given as the source filed them. No cut-off for these calls is given here.

How the values were obtained:
[1] = Growth inhibition of MEL cells at 0.01 to 100 uM after 48 hrs relative to control; format: functional, Mus musculus
Outline: (§1)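 MEL cells seeded at 1.0 x 10^5 cells/mL in DMEM with 10% v/v FBS and 1% PS, 37 °C, 5% CO2. Agents dissolved in DMSO (final DMSO below 0.5% v/v) and tested at 0.01–100 µM for 48 h. Cells counted by Neubauer hemocytometer. Growth given as percentage of untreated control.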

MEL [2] = test: Growth inhibition of MEL cells after 48 hrs; format: functional, cell-based; settings: Mus musculus; outline: as §1
[3] = Induction of cell differentiation in MEL cells at 100 uM after 96 hrs by benzidine staining; format: functional, Mus musculus
Outline: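 MEL cells were seeded at 1.0 x 10^5 cells/mL in DMEM with 10% FBS and 1% PS at 37 °C, 5% CO2, then exposed to 100 µM agent in DMSO (final DMSO below 0.5% v/v) for 96 h. HMBA 5 mM served as positive control. Hb-producing cells were scored by benzidine-H2O2 staining and reported as percentage benzidine-positive.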

MEL [4] = test: Induction of cell differentiation in MEL cells assessed as hemoglobin accumulation at 5 mM by after 24 to 96 hrs by spectrophotometry; format: functional, cell-based; settings: Mus musculus
Outline: (§2)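 MEL cells (1.0 x 10^5 cells/mL, DMEM/10% FBS/1% PS, 37 °C, 5% CO2) were treated with 10^-4 M agent or 5 mM HMBA, alongside untreated controls. Total cellular Hb was measured spectrophotometrically in samples taken over a 24–96 h time course.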

[5] = Upregulation of beta-major globin gene expression in MEL cells at 5 mM after 24 to 96 hrs by RT-PCR analysis; format: functional, cell-based; settings: Mus musculus
Outline: (§3)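 MEL cells were treated with 10^-4 M agent or 5 mM HMBA for 0, 24, 48, 72 and 96 h, with untreated cells as control. Cells were washed in PBS. Total cytoplasmic RNA (1 µg/reaction) was extracted by acid guanidinium thiocyanate-phenol-chloroform and run in one-step RT-PCR: 50 °C 30 min, 94 °C 2 min, then 30 cycles of 94/58/72 °C, then 72 °C 10 min. β-major globin primers were used with β-actin as internal control.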

MEL [6] = test: Induction of cell differentiation in MEL cells assessed as hemoglobin accumulation at 0.1 mM by after 24 to 96 hrs by spectrophotometry; format: functional, cell-based; settings: Mus musculus; outline: as §2
[7] = Upregulation of beta-major globin gene expression in MEL cells at 0.1 mM after 24 to 96 hrs by RT-PCR analysis; format: functional, cell-based; settings: Mus musculus; outline: as §3
MEL [8] = test: Growth inhibition of MEL cells at 0.1 mM; format: functional, cell-based; settings: Mus musculus, TDE = time-dependent effect
Outline: (§4)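 Exponentially growing MEL cells (1.0 x 10^5 cells/mL, DMEM/10% FBS/1% PS, 37 °C, 5% CO2) were exposed to 10^-4 M agent in DMSO. Untreated cultures served as control and HMBA 5 mM as reference. Samples were removed at various intervals up to 96 h and counted by hemocytometer. Growth was expressed as absolute number or as percentage of control.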

[9] = Growth inhibition of MEL cells at 0.1 mM after 96 hrs; format: functional; settings: Mus musculus, read-out: GI; outline: as §4

| Structure (SMILES) | growth inhibition (GI) [1] | growth inhibition (GI) (MEL [2]) | Activity [3] | Activity (MEL [4]) | Activity [5] | Activity (MEL [6]) | Activity [7] | growth inhibition (GI) (MEL [8]) | inhibition of growth at 100 µM [9] |
| --- | --- | --- | --- | --- | --- | --- | --- | --- | --- |
| c1ccn(-c2nnn(Cc3ccc(Cn4nnc(-n5cccc5)n4)cc3)n2)c1 | 30% | Dose-dependent effect | 5% |  |  |  |  |  |  |
| CNC(=O)c1cccn1-c1nnn(CCCCCCn2nnc(-n3cccc3C(=O)NC)n2)n1 | 30% | Dose-dependent effect | 5% |  |  |  |  |  |  |
| CC(=O)NCCCCCCNC(C)=O |  |  |  | Active | Active |  |  |  |  |
| c1ccn(-c2nnn(CCCCCCCn3nnc(-n4cccc4)n3)n2)c1 | 30% | Dose-dependent effect | 5% |  |  |  |  |  |  |
| c1ccn(-c2nnn(CCCCCCn3nnc(-n4cccc4)n3)n2)c1 | 30% | Dose-dependent effect | 30% |  |  | Active | Active | tde | > 75% |
| c1ccn(-c2nnn(CCCCCn3nnc(-n4cccc4)n3)n2)c1 | 30% | Dose-dependent effect | 5% |  |  |  |  |  |  |
